Data set [1] has as its system Mus musculus. In words: Effective dose required to prevent reserpine ptosis in mice, administered orally; NA=Not active at 100 mg/kg. It is filed as functional, organism-based. On the set-up: dose 100 mg/kg. A digest of the protocol: (§1)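 Male Swiss-Webster or Harlan ICR mice, five per dose. Drug in saline given po or ip per line. Reserpine 2.5 mg/kg ip 30 min later. Complete absence of ptosis at 45 min after reserpine scored as positive. ED50 by Litchfield-Wilcoxon or Horn method, with 95% confidence intervals.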

In data set [2] the test system is Mus musculus. Description: Effective dose required to prevent reserpine ptosis in mice, administered orally. Type of data set: functional. The note with it: po. The procedure, abridged: as §1
Data set [3] concerns Mus musculus. Description: Effective dose required to prevent reserpine ptosis in mice, administered orally(po). Type of data set: functional. A digest of the protocol:
as §1

Data set [4] deals with Mus musculus. Description: Effective dose required to prevent reserpine ptosis in mice, administered (po)orally. It is filed as functional. The procedure, abridged:
as §1

Data set [5] deals with Mus musculus. In words: Effective dose required to prevent reserpine ptosis in mice, administered orally(po); NA=Not active at 100 mg/kg. The arrangement: dose 100 mg/kg. It is filed as functional, organism-based. A digest of the protocol: as §1
For data set [6], the system named is Mus musculus. Description: Effective dose required to prevent reserpine ptosis in mice, administered intraperitoneally. It is filed as functional, organism-based. The procedure, abridged:
as §1

Data set [7] has as its system Mus musculus. Description: Effective dose required to prevent reserpine ptosis in mice administered orally. It is filed as functional. Particulars: po. A digest of the protocol:
as §1

Data set [8] relates to Mus musculus. Description: Effective dose required to potentiate yohimbine hydrochloride induced lethality in mice, administered intraperitoneally; NA=Not active. It is filed as functional, organism-based. A digest of the protocol: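 Male Swiss-Webster or Swiss ND/4 mice, 20-24 g, randomized into groups of 10 and aggregated five per cage. Test drug in saline given ip, with a saline control group. Yohimbine HCl (20 mg/kg, sc) injected 30 min later, then mice reaggregated.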

In data set [9] the test system is Mus musculus. Description: Effective dose required to prevent reserpine ptosis in mice, administered intraperitoneally. Type of data set: functional. The note with it: ip. A digest of the protocol: as §1
Data set [10] has as its system Mus musculus. In words: Effective dose required to prevent reserpine ptosis in mice, administered intraperitoneally; NA=Not active at 100 mg/kg. Type of data set: functional, organism-based. On the set-up: dose 100 mg/kg. A digest of the protocol:
as §1

Data set [11] has as its system Mus musculus. Description: Effective dose against yohimbine hydrochloride induced lethality in mice, administered intraperitoneally. It is filed as functional. Particulars: ip. The procedure, abridged: (§2)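 Male Swiss-Webster or Swiss ND/4 mice, 20-24 g, randomized into groups of 10 and housed five per cage. Test drug in saline given ip, with a saline control group. Yohimbine hydrochloride 20 mg/kg sc was given 30 min later, and mice were then reaggregated.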

Data set [12] is described as follows: Lethal dose in mouse i.p. The note with it: in vivo, ip. It is filed as toxicity, organism-based. The procedure, abridged:
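Male Swiss-Webster albino mice, 20-24 g, in groups of five. Each group received one dose ip in saline (prepared 30 min before injection) at 10 mL/kg. Mice were held singly for about 5 h, then housed together with food and water. Deaths were counted at 1 and 24 h. LD50 by Litchfield-Wilcoxon.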

A short description of data set [13]: Therapeutic index administered intraperitoneally in mouse. It is filed as organism-based. The note with it: in vivo, ip, read-out: Therapeutic index. The procedure, abridged:
(§3)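 Index from mouse LD50 over reserpine-ptosis ED50 by the same route. […] Deaths recorded at 1 and 24 h; Litchfield-Wilcoxon calculation.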

Data set [14] in a line: Therapeutic index administered perorally in mouse. Type of data set: organism-based. Particulars: in vivo, po, read-out: Therapeutic index. The procedure, abridged: as §3
In data set [15] the test system is Mus musculus. In words: Electrical shock aggression was evaluated in mice, administered intraperitoneally; NA means no aggression blockade at 46.4 mg/kg. It is filed as functional, organism-based. On the set-up: dose 46.4 mg/kg. A digest of the protocol: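 Pairs of mice placed under an inverted 1000 cm3 beaker and shocked through the floor grid (3 mA, 3 Hz) for 2 min. Drug given ip 30 min before testing; scored all-or-none against a saline group. Fighting counted as inhibited when mean attacks fell 1.5 SD below the vehicle mean.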

A short description of data set [16]: Lethal dose in mouse p.o. Type of data set: toxicity, organism-based. The note with it: in vivo, po.
Data set [17] deals with Mus musculus. Description: Effective dose required to potentiate yohimbine hydrochloride induced lethality in mice, administered intraperitoneally. Type of data set: functional. The note with it: ip. A digest of the protocol: as §2
Data set [18] deals with Mus musculus. Description: Effective dose required to prevent reserpine ptosis in mice, administered po; NA=Not active. Type of data set: functional, organism-based. A digest of the protocol:
as §1

In data set [19] the test system is Mus musculus. In words: Effective dose required to prevent reserpine ptosis in mice administered intraperitoneally; NA=Not active. It is filed as functional, organism-based. The procedure, abridged: as §1

Active and inactive are the calls of the source. The calls are words filed in the database; no cut-off is given here.

For the compound `Cc1ccc(C/N=C(/N)Cc2ccc3ccccc3c2)c(C)c1`, the ED50 result with Mus musculus [1] was “inactive”.
As to `Cl.N=C(Cc1ccc2ccccc2c1Cl)N1CCC(c2ccccc2)CC1`, in the data set with Mus musculus [2], it took a dose of 8.8 mg/kg to reach the 50% effect level (ED50).
Consider `CNC(=N)Cc1ccc2ccccc2c1.Cc1ccc(S(=O)(=O)O)cc1.Cl`, for which, in the data set on Mus musculus [3], the 50% effective dose (ED50) stood at 22.5 mg/kg.
In the data set on Mus musculus [4], `CN(CCO)C(=N)Cc1ccc2ccccc2c1.Cl` returned an ED50 of 19.6 mg/kg.
Take `Cl.N=C(Cc1ccc2ccccc2c1)N1CCOCC1`: the ED50 with Mus musculus [4] was 17.1 mg/kg.
In the case of `N=C(Cc1ccc2ccccc2c1Cl)N1CCN(Cc2ccccc2)CC1`, the ED50 result in the data set with Mus musculus [5] was “inactive”.
For the compound `CC/N=C(/Cc1c(Cl)cccc1Cl)NCC`, the ED50 result with Mus musculus [6] is “inactive”.
Regarding `N=C(Cc1ccc2ccccc2c1)N1CCN(c2ccccc2)CC1`, the ED50 entry in the data set with Mus musculus [5] was “inactive”.
As to `Cl.N=C(Cc1ccc2ccccc2c1)N1CCCCCC1`, in the data set on Mus musculus [7], the ED50 came to 11 mg/kg.
Turning to `C/N=C(/Cc1ccc(-c2ccccc2)cc1)NC`, the ED50 result in the data set on Mus musculus [6] is “inactive”.
Take `C/N=C(/Cc1ccc2cc(C)ccc2c1)NC.Cl`: the ED50 entry with Mus musculus [8] is “inactive”. The figures for the ED50 in the data set on Mus musculus [2] and with Mus musculus [9] were 31.6 mg/kg and 19.6 mg/kg, respectively.
With `CC(C)/N=C(/Cc1ccc2ccccc2c1)NC(C)C`, the ED50 entry in the data set on Mus musculus [10] and with Mus musculus [1] was “inactive” each time.
As to `Cl.Cl.N=C(Cc1ccc2ccccc2c1Cl)NCCCN1CCOCC1`, it took a dose of 3.2 mg/kg to reach the 50% effect level with Mus musculus [3] (ED50).
Still for that read-out and setting: under `Cl.N=C(Cc1ccc2ccccc2c1Cl)N1CCN(c2cccc(Cl)c2)CC1` stands 16.2 mg/kg.
As for `COc1ccc2cc(CC(=N)N3CCC(c4ccccc4)CC3)ccc2c1`, the ED50 result in the data set on Mus musculus [5] is “inactive”.
In the data set with Mus musculus [2], `Cl.N=C(Cc1ccc2ccccc2c1Cl)N1CCC(Cc2ccccc2)CC1` registered an ED50 of 19.6 mg/kg.
In turn, `Cl.N=C(Cc1ccc2ccccc2c1)N1CCCC1` displayed an ED50 with Mus musculus [4] of 11 mg/kg.
For the compound `Cl.N=C(Cc1ccc2ccccc2c1)N1CCC(c2ccccc2)CC1`, the ED50 in the data set with Mus musculus [2] came out at 14.7 mg/kg.
Turning to `CN1CCN(C(=N)Cc2ccc3ccccc3c2)CC1.Cl`, the ED50 in the data set with Mus musculus [4] stood at 14.7 mg/kg.
For `C/N=C(/COc1ccc(Cl)cc1Cl)NC.Cl`, in the data set on Mus musculus [9], the ED50 came to 7.5 mg/kg.
Take `CC/N=C(/Cc1ccc2ccccc2c1Cl)NCC.Cl`: in the data set on Mus musculus [10], the ED50 entry was “inactive”. Further, the ED50 with Mus musculus [11] and in the data set on Mus musculus [2] was 41 mg/kg in each case.
Compound `Cl.N=C(Cc1ccc2ccccc2c1Cl)N1CCCC1` displayed an ED50 in the data set on Mus musculus [2] of 2.9 mg/kg.
Turning to `C/N=C(/Cc1ccc([N+](=O)[O-])cc1)NC.Cl`, the ED50 with Mus musculus [4] worked out at 3.2 mg/kg; in the data set on Mus musculus [17], 20 mg/kg; in the data set with Mus musculus [9], 3.2 mg/kg. For the same compound, the LD50 turned out to be 215 mg/kg in [12] and 681 mg/kg in data set [16]. The figures for the selectivity ratio in [13] and in data set [14] were 67 and 213, respectively. Moreover, the ED50 result in the data set with Mus musculus [15] was “inactive”.
In the case of `C/N=C(/Cc1ccc2ccccc2c1Cl)NC.Cl`, the ED50 in the data set with Mus musculus [4] turned out to be 15 mg/kg; with Mus musculus [17], 26.1 mg/kg; in the data set with Mus musculus [9], 11 mg/kg.
Regarding `C/N=C(/Cc1ccc2cc(OC)ccc2c1)NC.Cl`, in the data set on Mus musculus [8], the ED50 entry is “inactive”. The ED50 worked out at 23.7 mg/kg with Mus musculus [2] and 19 mg/kg in the data set with Mus musculus [9].
Turning to `CC/N=C(/Cc1ccc(Cl)c(Cl)c1)NCC.Cl`, the ED50 in the data set with Mus musculus [4] was determined as 12.6 mg/kg; in the data set on Mus musculus [17] it was 6 mg/kg; in the data set on Mus musculus [9], 9.3 mg/kg. The figures for the LD50 in [12] and in [16] were 31.6 mg/kg and 90 mg/kg, respectively. The figures for the selectivity ratio in data set [13] and in [14] were 3 and 7, respectively. The ED50 result in the data set on Mus musculus [15] was “inactive”.
For `COc1ccc2cc(CC(=N)N3CCCC3)ccc2c1`, in the data set with Mus musculus [5], the ED50 entry was “inactive”.
Regarding `Cl.N=C(Cc1ccc2ccccc2c1)N1CCC(O)(Cc2ccccc2)CC1`, it took a dose of 22.5 mg/kg to reach the 50% effect level with Mus musculus [3] (ED50).
Same read-out and setting: the result for `Cl.N=C(Cc1ccc2ccccc2c1Cl)N1CCC(O)(c2ccccc2)CC1` reads 24.5 mg/kg.
In the case of `C/N=C(/Cc1cc2ccccc2cc1C)NC`, the ED50 result in the data set with Mus musculus [6] and in the data set on Mus musculus [18] was “inactive” in each case.
Turning to `C/N=C(/Cc1ccc(C)cc1)NC`, the ED50 entry with Mus musculus [6] was “inactive”.
As for `C/N=C(\NC)C(c1ccc(Cl)cc1)c1ccc(Cl)cc1.Cl`, the ED50 was determined as 27.2 mg/kg in the data set with Mus musculus [11] and 2.4 mg/kg in the data set on Mus musculus [9].
For `CCC/N=C(/COc1ccccc1)NCCC`, in the data set with Mus musculus [19], the ED50 result is “inactive”.

The ED50 is the dose at which the effect has come halfway, by size or by number of responders. What is called LD50 is the dose expected to kill half of the subjects tested.
